In ChEMBL document CHEMBL5247578, “Effective synthesis of benzimidazoles-imidazo[1,2-a]pyrazine conjugates: A comparative study of mono-and bis-benzimidazoles for antitumor activity” (Eur J Med Chem, 2019):

What was measured:
NCI/ADR-RES = experiment: Antiproliferative activity against human NCI/ADR-RES cells assessed as cell growth at 0.0001 M incubated for 48 hrs by SRB assay relative to control; assay type: functional; conditions: read-out: Activity
K562 [1] = experiment: Antiproliferative activity against human K562 cells assessed as cell growth at 0.0000001 M incubated for 48 hrs by SRB assay relative to control; assay type: functional; conditions: dose 100 nM, read-out: Activity
OVCAR-5 [2] = experiment: Growth inhibition against human OVCAR-5 cells assessed as total growth inhibitory concentration incubated for 48 hrs by sulforhodamine B assay; assay type: functional
UO-31 = experiment: Antiproliferative activity against human UO-31 cells assessed as cell growth at 0.0001 M incubated for 48 hrs by SRB assay relative to control; assay type: functional; conditions: read-out: Activity
SK-MEL-28 [3] = experiment: Antiproliferative activity against human SK-MEL-28 cells assessed as cell growth at 0.000001 M incubated for 48 hrs by SRB assay relative to control; assay type: functional; conditions: read-out: Activity
M14 = experiment: Growth inhibition against human M14 cells assessed as total growth inhibitory concentration incubated for 48 hrs by sulforhodamine B assay; assay type: functional
MDA-MB-435 = experiment: Growth inhibition against human MDA-MB-435 cells incubated for 48 hrs by sulforhodamine B assay; assay type: functional
K562 [4] = experiment: Antiproliferative activity against human K562 cells assessed as cell growth at 0.00001 M incubated for 48 hrs by SRB assay relative to control; assay type: functional; conditions: read-out: Activity
K562 [5] = experiment: Antiproliferative activity against human K562 cells assessed as cell growth inhibition by measuring lethal concentration incubated for 48 hrs by sulforhodamine B assay; assay type: functional; conditions: read-out: LC50 (the source's name)
K562 [6] = experiment: Antiproliferative activity against human K562 cells assessed as cell growth at 0.00000001 M incubated for 48 hrs by SRB assay relative to control; assay type: functional; conditions: dose 10 nM, read-out: Activity
NCI-H226 [7] = experiment: Antiproliferative activity against human NCI-H226 cells assessed as cell growth at 0.00001 M incubated for 48 hrs by SRB assay relative to control; assay type: functional; conditions: read-out: Activity
LOX IMVI = experiment: Antiproliferative activity against human LOX IMVI cells assessed as cell growth at 0.0001 M incubated for 48 hrs by SRB assay relative to control; assay type: functional; conditions: read-out: Activity
Calf thymus DNA [8] = experiment: Binding affinity to calf thymus DNA assessed as gibbs free energy change at temperature of 308 K by Van't Hoff plot analysis; assay type: nucleic-acid assay; conditions: Bos taurus
SNB-75 [9] = experiment: Antiproliferative activity against human SNB-75 cells assessed as cell growth at 0.00000001 M incubated for 48 hrs by SRB assay relative to control; assay type: functional; conditions: dose 10 nM, read-out: Activity
Calf thymus DNA [10] = experiment: Binding affinity to calf thymus DNA assessed as quenching constant at temperature of 318 K by fluorescence spectroscopic method; assay type: nucleic-acid assay; conditions: Bos taurus
UACC-257 [11] = experiment: Antiproliferative activity against human UACC-257 cells assessed as cell growth at 0.0000001 M incubated for 48 hrs by SRB assay relative to control; assay type: functional; conditions: dose 100 nM, read-out: Activity
Calf thymus DNA [12] = experiment: Binding affinity to calf thymus DNA assessed as gibbs free energy change at temperature of 318 K by Van't Hoff plot analysis; assay type: nucleic-acid assay; conditions: Bos taurus
NCI-H226 [13] = experiment: Growth inhibition against human NCI-H226 cells assessed as total growth inhibitory concentration incubated for 48 hrs by sulforhodamine B assay; assay type: functional
HOP-62 [14] = experiment: Antiproliferative activity against human HOP-62 cells assessed as cell growth at 0.0000001 M incubated for 48 hrs by SRB assay relative to control; assay type: functional; conditions: dose 100 nM, read-out: Activity
Procedure, shortened: (§1)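 NCI-60 five-dose screen (10^-4 to 10^-8 M). Cells grown in RPMI 1640 with 5% FBS and 2 mM L-glutamine, plated at 5,000-40,000 cells/well and preincubated 24 h. Drug given from DMSO stock, then 48 h at 37 °C, 5% CO2. For adherent lines, cells fixed with cold TCA, SRB-stained and read at 515 nm. Percent growth taken against time-zero and untreated control.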

UACC-257 [15] = experiment: Growth inhibition against human UACC-257 cells incubated for 48 hrs by sulforhodamine B assay; assay type: functional
HCT-116 = experiment: Antiproliferative activity against human HCT-116 cells assessed as cell growth at 0.000001 M incubated for 48 hrs by SRB assay relative to control; assay type: functional; conditions: read-out: Activity; procedure, shortened: as §1
Calf thymus DNA [16] = experiment: Binding affinity to calf thymus DNA assessed as fluorescence quenching intensity at 5 uM at temperature of 308 K by fluorescence spectroscopic method relative to control; assay type: nucleic-acid assay; conditions: Bos taurus
SF-295 = experiment: Antiproliferative activity against human SF-295 cells assessed as cell growth inhibition by measuring lethal concentration incubated for 48 hrs by sulforhodamine B assay; assay type: functional; conditions: read-out: LC50 (the source's name)
HOP-62 [17] = experiment: Growth inhibition against human HOP-62 cells assessed as total growth inhibitory concentration incubated for 48 hrs by sulforhodamine B assay; assay type: functional
SN12C [18] = experiment: Antiproliferative activity against human SN12C cells assessed as cell growth at 0.0001 M incubated for 48 hrs by SRB assay relative to control; assay type: functional; conditions: read-out: Activity
Calf thymus DNA [19] = experiment: Binding affinity to calf thymus DNA assessed as gibbs free energy change at temperature of 298 K by Van't Hoff plot analysis; assay type: nucleic-acid assay; conditions: Bos taurus
SNB-75 [20] = experiment: Antiproliferative activity against human SNB-75 cells assessed as cell growth inhibition by measuring lethal concentration incubated for 48 hrs by sulforhodamine B assay; assay type: functional; conditions: read-out: LC50 (the source's name)
Procedure, shortened: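 NCI-60 five-dose screen (10^-4 to 10^-8 M, 10-fold dilutions; DMSO stocks). Cells in RPMI 1640 with 5% FBS and 2 mM L-glutamine, preincubated 24 h, then exposed 48 h at 37 °C, 5% CO2. Fixed with cold TCA, stained with 0.4% SRB, absorbance read at 515 nm. Time-zero plates used as reference. LC50 taken from [(Ti-Tz)/Tz]×100 […].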

K562 [21] = experiment: Antiproliferative activity against human K562 cells assessed as cell growth at 0.000001 M incubated for 48 hrs by SRB assay relative to control; assay type: functional; conditions: read-out: Activity
HCT-15 = experiment: Growth inhibition against human HCT-15 cells assessed as total growth inhibitory concentration incubated for 48 hrs by sulforhodamine B assay; assay type: functional
SN12C [22] = experiment: Growth inhibition against human SN12C cells assessed as total growth inhibitory concentration incubated for 48 hrs by sulforhodamine B assay; assay type: functional
Calf thymus DNA [23] = experiment: Binding affinity to calf thymus DNA assessed as DNA intercalation by measuring Stem-Volmer quenching constant at temperature of 308 K by fluorescence spectroscopic method; assay type: nucleic-acid assay; conditions: Bos taurus
COLO 205 = experiment: Antiproliferative activity against human COLO 205 cells assessed as cell growth inhibition by measuring lethal concentration incubated for 48 hrs by sulforhodamine B assay; assay type: functional; conditions: read-out: LC50 (the source's name)
SK-MEL-28 [24] = experiment: Growth inhibition against human SK-MEL-28 cells assessed as total growth inhibitory concentration incubated for 48 hrs by sulforhodamine B assay; assay type: functional
Albumin = Albumin (Bos taurus, UniProt P02769); experiment: Binding affinity to bovine serum albumin assessed as fluorescence quenching by fluorescence spectroscopic method relative to control; conditions: cattle
NCI-H522 = experiment: Antiproliferative activity against human NCI-H522 cells assessed as cell growth at 0.0001 M incubated for 48 hrs by SRB assay relative to control; assay type: functional; conditions: read-out: Activity
OVCAR-4 = experiment: Growth inhibition against human OVCAR-4 cells incubated for 48 hrs by sulforhodamine B assay; assay type: functional
OVCAR-5 [25] = experiment: Growth inhibition against human OVCAR-5 cells incubated for 48 hrs by sulforhodamine B assay; assay type: functional

Albumin, sequence (P02769 whole entry): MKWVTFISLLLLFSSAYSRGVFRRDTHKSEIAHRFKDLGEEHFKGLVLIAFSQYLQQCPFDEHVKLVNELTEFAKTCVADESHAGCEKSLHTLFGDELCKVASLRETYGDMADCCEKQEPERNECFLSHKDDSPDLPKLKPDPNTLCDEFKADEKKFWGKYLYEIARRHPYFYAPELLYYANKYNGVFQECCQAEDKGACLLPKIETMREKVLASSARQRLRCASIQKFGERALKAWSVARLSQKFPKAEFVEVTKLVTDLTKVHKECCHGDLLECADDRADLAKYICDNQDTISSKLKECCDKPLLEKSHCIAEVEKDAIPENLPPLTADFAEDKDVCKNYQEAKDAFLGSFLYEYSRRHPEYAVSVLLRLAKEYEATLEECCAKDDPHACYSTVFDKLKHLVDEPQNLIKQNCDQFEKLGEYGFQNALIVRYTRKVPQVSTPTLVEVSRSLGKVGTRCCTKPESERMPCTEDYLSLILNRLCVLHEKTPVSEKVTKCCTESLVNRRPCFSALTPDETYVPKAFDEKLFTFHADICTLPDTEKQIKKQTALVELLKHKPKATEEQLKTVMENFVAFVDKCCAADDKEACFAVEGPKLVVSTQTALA

Question: What does the source list for `COc1ccc(-c2cn3ccnc3c(-c3ccc4ncn(C5CCCCC5)c4c3)n2)cc1`?
Answer: growth at 100 µM (NCI/ADR-RES): 3%; growth at 0.1 µM (K562 [1]): 92%; TGI (OVCAR-5 [2]): > 100 µM; growth at 100 µM (UO-31): 26%; growth at 1 µM (SK-MEL-28 [3]): 58%; TGI (M14): > 100 µM; GI50 (MDA-MB-435): 0.312 µM; growth at 10 µM (K562 [4]): 8%; CC50 (K562 [5]): > 100 µM; growth at 0.01 µM (K562 [6]): 105%; growth at 10 µM (NCI-H226 [7]): 25%; growth at 100 µM (LOX IMVI): 19%; deltaG (Calf thymus DNA [8]): -5.85 kcal/mol; growth at 0.01 µM (SNB-75 [9]): 78%; Kq (Calf thymus DNA [10]): 0.73 10^12/M/s; growth at 0.1 µM (UACC-257 [11]): 104%; deltaG (Calf thymus DNA [12]): -3.79 kcal/mol; TGI (NCI-H226 [13]): > 100 µM; growth at 0.1 µM (HOP-62 [14]): 93%; GI50 (UACC-257 [15]): > 100 µM; growth at 1 µM (HCT-116): 23%; Activity (Calf thymus DNA [16]): 65%; CC50 (SF-295): > 100 µM; TGI (HOP-62 [17]): > 100 µM; growth at 100 µM (SN12C [18]): 31%; deltaG (Calf thymus DNA [19]): -7.91 kcal/mol; CC50 (SNB-75 [20]): > 100 µM; growth at 1 µM (K562 [21]): 25%; TGI (HCT-15): > 100 µM; TGI (SN12C [22]): > 100 µM; KSV (Calf thymus DNA [23]): 1.68 10^4/M; CC50 (COLO 205): > 100 µM; TGI (SK-MEL-28 [24]): > 100 µM

Question: Which results are given for `c1ccc(Cn2cnc3ccc(-c4nc(-c5ccc6c(c5)ncn6C5CCCCC5)cn5ccnc45)cc32)cc1`?
Answer: Activity (Albumin): 75%; growth at 1 µM (SK-MEL-28 [3]): 87%; growth at 100 µM (NCI-H522): -42%; GI50 (MDA-MB-435): 2.2 µM; growth at 0.01 µM (SNB-75 [9]): 81%; growth at 0.1 µM (UACC-257 [11]): 105%; growth at 0.1 µM (HOP-62 [14]): 86%; GI50 (OVCAR-4): 3.06 µM; GI50 (UACC-257 [15]): 2.24 µM; growth at 1 µM (HCT-116): 54%; GI50 (OVCAR-5 [25]): 2.64 µM
